# pIC50: −log10 of the molar value.
# Tests used:
# BaF3 = experiment: Antiproliferative activity against mouse BAF3 cell line transformed with TEL-FGFR3 construct after 48 hrs by luciferase bioluminescent assay; format: functional, cell-based; settings: BaF3, 48 h
# In short: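 IL-3-independent BaF3 or BaF3 Tel-TK cells were grown in RPMI-1640 with 10% FBS and seeded at 4250 cells/well in 384-well plates. Compound serially diluted in DMSO was pin-transferred, followed by 48 h at 37 °C, 5% CO2. Viability was read by Bright-Glo luciferase luminescence.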
# Cytochrome P450 2C19 = Cytochrome P450 2C19 (Homo sapiens, UniProt P33261); experiment: Inhibition of CYP2C19 using CEC as substrate; format: ADME
# In short: (§1)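 Human CYP450 inhibition was measured with isoform-specific fluorogenic probe substrates: CEC for 1A2 and 2C19, MFC for 2C9, AMMC for 2D6. Incubation was at 37 °C with an NADPH-regenerating system in 384-well format. Metabolite was quantified by fluorescence, and IC50 was obtained by curve fitting.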
# Cytochrome P450 3A4 [1] = biological target: T1, Cytochrome P450 3A4 (Homo sapiens, UniProt P08684); experiment: Inhibition of CYP3A4 using BFC as substrate
# Cytochrome P450 3A4 [2] = biological target: T1, Cytochrome P450 3A4; experiment: Inhibition of CYP3A4 using DBF as substrate
# Cytochrome P450 2C9 = Cytochrome P450 2C9 (Homo sapiens, UniProt P11712); experiment: Inhibition of CYP2C9 using MFC as substrate; format: ADME; in short: as §1
# Cytochrome P450 2D6 = Cytochrome P450 2D6 (Homo sapiens, UniProt P10635); experiment: Inhibition of CYP2D6 using AMMC as substrate; format: ADME; in short: as §1
# Cytochrome P450 1A2 = biological target: T2, Cytochrome P450 1A2 (Homo sapiens, UniProt P05177); experiment: Inhibition of CYP1A2 using CEC as substrate; format: ADME; in short: as §1
# T2 sequence (P05177 whole entry): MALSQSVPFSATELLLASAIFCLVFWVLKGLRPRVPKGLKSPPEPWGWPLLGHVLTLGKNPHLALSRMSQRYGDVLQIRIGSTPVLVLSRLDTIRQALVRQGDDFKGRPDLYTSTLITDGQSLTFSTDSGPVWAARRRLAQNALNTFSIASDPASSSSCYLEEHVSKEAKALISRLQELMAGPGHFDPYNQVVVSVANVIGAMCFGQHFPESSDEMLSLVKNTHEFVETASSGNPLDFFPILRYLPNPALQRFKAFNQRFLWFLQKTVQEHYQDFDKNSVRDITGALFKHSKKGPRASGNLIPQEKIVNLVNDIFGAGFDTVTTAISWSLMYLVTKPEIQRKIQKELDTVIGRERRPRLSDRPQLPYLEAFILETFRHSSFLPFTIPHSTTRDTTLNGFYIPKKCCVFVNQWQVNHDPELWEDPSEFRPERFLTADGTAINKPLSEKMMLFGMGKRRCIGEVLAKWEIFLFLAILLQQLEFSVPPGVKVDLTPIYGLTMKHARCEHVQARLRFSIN
# Chain of Cytochrome P450 2D6 (P10635 whole entry): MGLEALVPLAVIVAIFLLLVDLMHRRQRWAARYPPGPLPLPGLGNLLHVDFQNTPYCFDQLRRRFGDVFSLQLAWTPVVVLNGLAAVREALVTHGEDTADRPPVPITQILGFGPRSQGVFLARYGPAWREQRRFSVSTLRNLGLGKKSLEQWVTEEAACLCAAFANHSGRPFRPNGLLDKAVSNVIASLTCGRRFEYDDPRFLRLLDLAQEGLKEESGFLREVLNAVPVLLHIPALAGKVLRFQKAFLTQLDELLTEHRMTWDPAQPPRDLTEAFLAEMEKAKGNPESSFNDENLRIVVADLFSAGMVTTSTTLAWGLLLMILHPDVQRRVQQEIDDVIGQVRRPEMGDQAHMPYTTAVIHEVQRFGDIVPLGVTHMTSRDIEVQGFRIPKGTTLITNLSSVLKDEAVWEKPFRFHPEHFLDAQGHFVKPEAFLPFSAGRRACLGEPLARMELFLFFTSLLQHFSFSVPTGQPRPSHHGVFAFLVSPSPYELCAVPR
# T1 sequence (P08684 whole entry): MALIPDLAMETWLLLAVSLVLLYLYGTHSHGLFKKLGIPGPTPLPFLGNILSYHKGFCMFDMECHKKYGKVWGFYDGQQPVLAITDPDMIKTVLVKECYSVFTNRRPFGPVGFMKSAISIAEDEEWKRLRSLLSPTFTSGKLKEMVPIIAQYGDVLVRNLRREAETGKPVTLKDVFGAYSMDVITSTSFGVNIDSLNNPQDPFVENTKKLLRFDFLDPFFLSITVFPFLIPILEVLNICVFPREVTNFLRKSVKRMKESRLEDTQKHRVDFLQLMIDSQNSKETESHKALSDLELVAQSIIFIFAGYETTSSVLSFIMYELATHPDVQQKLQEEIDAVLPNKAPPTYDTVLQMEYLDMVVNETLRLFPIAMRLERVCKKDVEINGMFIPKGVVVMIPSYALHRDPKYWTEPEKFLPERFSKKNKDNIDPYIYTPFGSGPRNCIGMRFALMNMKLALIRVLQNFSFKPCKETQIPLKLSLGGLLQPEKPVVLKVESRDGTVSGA
# Chain of Cytochrome P450 2C19 (P33261 whole entry, canonical isoform): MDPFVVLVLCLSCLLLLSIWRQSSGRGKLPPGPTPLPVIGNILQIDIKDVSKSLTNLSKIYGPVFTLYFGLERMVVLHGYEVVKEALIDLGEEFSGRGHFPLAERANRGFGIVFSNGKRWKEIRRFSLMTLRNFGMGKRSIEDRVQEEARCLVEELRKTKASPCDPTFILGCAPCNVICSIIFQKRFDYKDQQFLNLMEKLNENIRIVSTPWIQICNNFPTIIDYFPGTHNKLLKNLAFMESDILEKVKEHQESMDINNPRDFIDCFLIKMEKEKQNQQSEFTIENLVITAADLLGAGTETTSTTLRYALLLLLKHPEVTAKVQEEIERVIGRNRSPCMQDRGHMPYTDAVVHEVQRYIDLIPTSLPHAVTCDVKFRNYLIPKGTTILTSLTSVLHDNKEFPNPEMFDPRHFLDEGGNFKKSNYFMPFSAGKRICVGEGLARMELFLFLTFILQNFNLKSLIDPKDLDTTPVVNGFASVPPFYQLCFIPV
# Chain of Cytochrome P450 2C9 (P11712 whole entry): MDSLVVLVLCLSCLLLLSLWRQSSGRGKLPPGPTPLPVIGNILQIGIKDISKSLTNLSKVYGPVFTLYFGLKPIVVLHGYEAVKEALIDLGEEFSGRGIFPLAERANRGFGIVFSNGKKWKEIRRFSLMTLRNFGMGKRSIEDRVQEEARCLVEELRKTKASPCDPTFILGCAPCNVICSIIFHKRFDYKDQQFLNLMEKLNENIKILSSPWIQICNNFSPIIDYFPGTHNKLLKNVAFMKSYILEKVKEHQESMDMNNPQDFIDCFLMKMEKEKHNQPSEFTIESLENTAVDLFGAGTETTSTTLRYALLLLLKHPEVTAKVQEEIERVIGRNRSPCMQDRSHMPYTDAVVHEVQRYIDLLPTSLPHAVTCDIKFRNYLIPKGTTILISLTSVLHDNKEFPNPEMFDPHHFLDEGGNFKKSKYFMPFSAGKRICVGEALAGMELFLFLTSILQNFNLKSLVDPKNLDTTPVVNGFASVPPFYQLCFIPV
Compound,pIC50 (BaF3),pIC50 (Cytochrome P450 2C19),pIC50 (Cytochrome P450 3A4 [1]),pIC50 (Cytochrome P450 3A4 [2]),pIC50 (Cytochrome P450 2C9),pIC50 (Cytochrome P450 2D6),pIC50 (Cytochrome P450 1A2)
COc1cc(NC(=O)N(C)c2cc(Nc3ccc(N4CCN(C)CC4)cc3)ncn2)cc(OC)c1,5.82,,,,,,
COc1cc(NC(=O)Nc2cc(Nc3ccc(N4CCN(C)CC4)cc3)ncn2)c(Cl)c(OC)c1,6.08,,,,,,
COc1ccc(Cl)c(NC(=O)N(C)c2cc(Nc3ccc(N4CCN(C)CC4)cc3)ncn2)c1Cl,6.93,,,,,,
COc1ccc(Cl)c(NC(=O)Nc2cc(Nc3ccc(N4CCN(C)CC4)cc3)ncn2)c1,5.65,,,,,,
COc1cc(NC(=O)N(C)c2cc(Nc3ccc(N4CCN(C)CC4)cc3)ncn2)c(Cl)c(OC)c1,6.20,,,,,,
CCN(C(=O)Nc1cc(OC)cc(OC)c1Cl)c1cc(Nc2ccc(N3CCN(C)CC3)cc2)ncn1,6.12,,,,,,
COc1ccc(Cl)c(NC(=O)Nc2cc(Nc3ccc(N4CCN(C)CC4)cc3)ncn2)c1Cl,6.90,,,,,,

# The remaining lines, values ahead:
pIC50 (BaF3),pIC50 (Cytochrome P450 2C19),pIC50 (Cytochrome P450 3A4 [1]),pIC50 (Cytochrome P450 3A4 [2]),pIC50 (Cytochrome P450 2C9),pIC50 (Cytochrome P450 2D6),pIC50 (Cytochrome P450 1A2),Compound
7.85,5.96,5.92,5.22,5.40,< 5.00,< 5.00,CCN1CCC(c2ccc(Nc3cc(N(C)C(=O)Nc4c(Cl)c(OC)cc(OC)c4Cl)ncn3)cc2)CC1
7.57,5.44,6.00,< 5.00,< 5.00,< 5.00,< 5.00,COc1cc(OC)c(Cl)c(NC(=O)N(C)c2cc(Nc3ccc(CCCN(C)C)cc3)ncn2)c1Cl
8.70,6.05,5.96,< 5.00,5.77,< 5.00,< 5.00,COc1cc(OC)c(Cl)c(NC(=O)N(C)c2cc(Nc3cccc(N4CCN(C)CC4)c3)ncn2)c1Cl
7.55,< 5.00,< 5.00,5.60,< 5.00,< 5.00,< 5.00,COc1cc(OC)c(Cl)c(NC(=O)N(C)c2cc(Nc3ccc(OCCN4CCCC4)cc3)ncn2)c1Cl
7.85,6.52,6.30,< 5.00,< 5.00,< 5.00,5.15,COc1cc(OC)c(Cl)c(NC(=O)N(C)c2cc(Nc3cccc(CN4CCN(C)CC4)c3)ncn2)c1Cl
7.96,5.85,,,< 5.00,< 5.00,< 5.00,COc1cc(OC)c(Cl)c(NC(=O)N(C)c2cc(Nc3cccc(CN(C)C)c3)ncn2)c1Cl
